≈ marks a conversion by molar mass, not a printed value. Calls of active or inactive are those of the source. No cut-off for these calls is given here.
Assays:
[1] = system: Mycobacterium tuberculosis; assay: Antimicrobial activity against Mycobacterium tuberculosis H37Rv after 30 days by agar microdilution method; format: functional
In short: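 Twofold dilutions of compound in DMSO incorporated into Middlebrook 7H10 medium with OADC supplement in slanted tubes, preincubated 37 °C for 24 h, then streaked with H37Rv harvested from L-J medium into 0.85% saline with 0.05% Tween-80 (5 × 10^5 bacilli per tube). Incubated at 37 °C; MIC = lowest concentration giving complete inhibition of colonies versus drug-free control.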

Plasmodium falciparum [2] = assay: Antimalarial activity against Plasmodium falciparum 3D7 assessed as maturation of schizonts after 24 to 32 hrs by microdilution method; format: functional
In short: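 P. falciparum 3D7 (chloroquine sensitive); twofold serial dilutions in complete RPMI 1640 from 10 mg/ml DMSO stocks, parasitized RBCs added (final hematocrit 3–4%, 1.0–2.0% parasitaemia, >95% rings). Incubated 24–32 h at 37 °C with 5% CO2. Thin smears stained with 15% Giemsa; schizont maturation scored against controls to give MIC.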

Plasmodium falciparum [3] = assay: Antimalarial activity against Plasmodium falciparum 3D7 assessed as radiolabeled hypoxanthine uptake after 48 hrs by scintillation counting; format: functional, organism-based; conditions: 3D7, 48 h
In short: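 Chloroquine-sensitive P. falciparum 3D7 asynchronous culture at 0.5% parasitaemia and 1.5% hematocrit, exposed to compounds for 24 h at 37 °C in CO2. Radiolabelled hypoxanthine (0.5 µCi/well) then added and incubation continued 48 h. Cells harvested onto filter paper, and radioactivity counted by scintillation β-counter. IC50 derived from hypoxanthine uptake.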

[4] = Cytotoxicity against african green monkey Vero cells after 72 hrs; format: cell-based; conditions: chlorocebus sabaeus
In short: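 Vero (C1008 monkey kidney) cells grown in MEM + 15% FBS, 5% CO2, 37 °C. Trypsinized cells at 1 × 10^5 cells/ml seeded and allowed to adhere overnight, then exposed to serial compound dilutions for 72 h. Resazurin added and fluorescence read after 4 h.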

[5] = Selectivity index, ratio of CC50 for african green monkey (Cercopithecus aethiops) Vero cells to IC50 for Plasmodium falciparum 3D7; format: functional
In short: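 Ratio of Vero CC50 (resazurin fluorescence after 72 h exposure) to P. falciparum 3D7 IC50 (radiolabelled hypoxanthine uptake; 24 h compound exposure, then 48 h with label).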

Mycolicibacterium aurum [6] = assay: Inhibition of type II fatty acid biosynthesis pathway in Mycobacterium aurum at 25 uM after 12 hrs by lacZ reporter assay relative to untreated control; format: functional
In short: (§1)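 Recombinant M. aurum lacZ reporter strains (kasA promoter or hsp60 promoter) grown in Sauton's medium with kanamycin at 37 °C to 0.5 OD600, diluted to 0.04–0.05 OD, equilibrated 2 h, then treated 12 h at 37 °C (10, 25, 50, 75 µM). Cells sonicated in PBS pH 7.2 and protein normalized by Bradford. β-gal measured with ONPG (4 mg/ml), 30 min at 37 °C, stopped with Na2CO3, OD 410 nm. Triplicates, relative to untreated control.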

Mycolicibacterium aurum [7] = assay: Inhibition of type II fatty acid biosynthesis pathway in Mycobacterium aurum at 50 uM after 12 hrs by lacZ reporter assay relative to untreated control; format: functional; in short: as §1
Mycolicibacterium aurum [8] = assay: Inhibition of type II fatty acid biosynthesis pathway in recombinant Mycobacterium aurum carrying hsp60 promoter assessed as beta-galactosidase activity at 50 to 100 uM after 12 hrs by lacZ reporter assay relative to untreated control; format: functional, organism-based
Mycolicibacterium aurum [9] = assay: Inhibition of type II fatty acid biosynthesis pathway in Mycobacterium aurum assessed as beta-galactosidase activity at 50 to 100 uM after 12 hrs by lacZ reporter assay relative to untreated control; format: functional, organism-based
Mycolicibacterium aurum [10] = assay: Inhibition of type II fatty acid biosynthesis pathway in Mycobacterium aurum assessed as growth inhibition by cfu analysis; format: functional
In short: (§2)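 M. aurum (recombinant reporter strains) grown in Sauton's medium with 0.05% Tween-80 and kanamycin to 0.6 OD600, diluted to 0.05 OD. 1 × 10^5 cells inoculated into 5 ml medium with varying compound concentrations, grown 12 h at 37 °C with shaking. Viable cells counted by 10-fold serial dilution plating on nutrient agar-Tween-kanamycin. % inhibition calculated with untreated colony count taken as 100%.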

Mycolicibacterium aurum [11] = assay: Inhibition of type II fatty acid biosynthesis pathway in Mycobacterium aurum assessed as growth inhibition by lacZ reporter assay; format: functional; in short: as §2

CN(C)CCCNc1ccc(C(=O)C2CC2c2ccc(Cl)cc2)cc1 (stereo unspecified)
MIC [1]: 6.25 µg/mL (≈ 17.5 µM)
MIC (Plasmodium falciparum [2]): 50 µg/mL (≈ 140 µM)
IC50 (Plasmodium falciparum [3]): 2.86 µg/mL (≈ 8.01 µM)
CC50 at 72 h [4]: 15.8 µg/mL (≈ 44.4 µM)
Ratio CC50/IC50 [5]: 5.53
inhibition at 25 µM (Mycolicibacterium aurum [6]): 46.3%
inhibition at 50 µM (Mycolicibacterium aurum [7]): 57.4%
inhibition (Mycolicibacterium aurum [8]): inactive
inhibition (Mycolicibacterium aurum [9]): Active
inhibition (INH) (Mycolicibacterium aurum [10]): >=85%
inhibition (INH) (Mycolicibacterium aurum [11]): >=85%

Reference: ChEMBL document CHEMBL1287740, “Synthesis and bio-evaluation of alkylaminoaryl phenyl cyclopropyl methanones as antitubercular and antimalarial agents” (Bioorg Med Chem, 2010)
